The values that follow come from ChEMBL document CHEMBL1944515 (J Med Chem, 2012).

What is called IC50 is the midpoint of a concentration-inhibition curve. By inhibition is commonly meant the relative decrease from the control value, in per cent.

The source made the active and inactive calls. No cut-off for these calls is given here.

The test system of one data set is Jurkat. As to the kind of experiment: Cytotoxicity against human Jurkat cells after 72 hrs by MTT assay. In kind it is functional, cell-based. The procedure, abridged:
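8 × 10^3 cells/well were preincubated 18 h at 37 °C, 5% CO2, then given graded concentrations for 72 h, with final DMSO not above 0.25%. Viability was read by MTT. […] Mean ± SE from at least three experiments.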

Another data set relates to MCF7. As to the kind of experiment: Cytotoxicity against human MCF7 cells after 72 hrs by MTT assay. The data set is classed as functional, cell-based. Conditions: MCF7, 72 h.
In data set [1] the test system is HT-29. As to the kind of experiment: Cytotoxicity against human HT-29 cells after 72 hrs by MTT assay. The data set is classed as functional, cell-based. The settings on record: HT-29, 72 h.
The species named for the next data set is Bos taurus. Briefly: Displacement of [3H]colchicine from bovine tubulin at 5 uM by DEAE-cellulose filter method. The procedure, abridged: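 Inhibition of [3H]colchicine binding was measured in mixtures of 1 μM tubulin, 5 μM [3H]colchicine and 5 μM test compound. Results are percent inhibition of binding.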
The subject of data set [2] is LoVo. Briefly: Cytotoxicity against human doxorubicin-resistant LoVo cells after 72 hrs by MTT assay. In kind it is functional, cell-based. The procedure, abridged: (§1)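 Cells seeded at 8 × 10^3 per well and left 18 h at 37 °C, 5% CO2, then given fresh medium with compound at a range of concentrations for 72 h; DMSO at most 0.25% final. Viability read by MTT relative to 0.25% DMSO-treated cells. […] LoVoDoxo kept in Ham's F12 with 0.1 μg/mL doxorubicin; A549-T12 kept in DMEM with 12 nM paclitaxel.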

In data set [3] the test system is LoVo. Briefly: Resistance ratio of IC50 for human doxorubicin-resistant LoVo cells to human LoVo cells. In kind it is functional.
The next data set deals with CCRF-CEM. As to the kind of experiment: Cytotoxicity against human CEM cells after 72 hrs by MTT assay. The data set is classed as functional, cell-based. The method, boiled down: as §1
On the technique in general: Tetrazolium dyes change colour on reduction, which living cells bring about.

A short description of data set [4]: Cytotoxicity against human CEM/VBL100 cells after 72 hrs by MTT assay. The data set is classed as functional, cell-based. The settings on record: CEM/VBL100, 72 h. The procedure, abridged:
as §1

Data set [5] can be described thus: Cytotoxicity against human A549-T12 cells after 72 hrs by MTT assay. Conditions: A549, 72 h. The data set is classed as functional, cell-based. The procedure, abridged:
as §1

Data set [6] relates to HeLa. Briefly: Induction of cell cycle arrest in human HeLa cells assessed as decrease in G1 phase cells at 15 to 250 nM after 24 hrs by flow cytometry. In kind it is functional, cell-based. The method, boiled down:
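5 × 10^5 exponentially growing HeLa cells were treated with 15–250 nM for 24 h, fixed in ice-cold 70% ethanol, then treated with lysis buffer containing RNase A and 0.1% Triton X-100. PI staining of DNA content, read by flow cytometry. Mean ± SEM of three independent experiments.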

The subject of data set [7] is HeLa. As to the kind of experiment: Induction of apoptosis in human HeLa cells assessed as decrease in cdc25c level at 50 to 100 nM after 24 hrs by Western blot analysis. In kind it is functional, cell-based. The settings on record: in the assay text read “48 hrs” for “24 hrs”. The method, boiled down: (§2)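 HeLa cells were treated for 24 or 48 h, washed in ice-cold PBS and lysed on ice for 30 min; lysates were spun at 15000g, 4 °C. 20 μg protein per lane on SDS-PAGE (7.5–15%), then PVDF. Blocked overnight at 4 °C, primary antibodies 2 h at room temperature, peroxidase secondary 60 min, ECL detection. Blots were reprobed for β-actin as loading control.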
(In western blotting, separated proteins are transferred to a membrane and probed.)

In data set [8] the test system is HeLa. Briefly: Induction of apoptosis in human HeLa cells assessed as early apoptotic cells at 100 nM after 48 hrs by FITC conjugated annexin-V/PI staining-based flow cytometry (reference value: 9.6%). The data set is classed as functional. The method, boiled down: (§3)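 Flow cytometry of HeLa cells after 24 or 48 h exposure, double-stained with annexin-V-FITC and propidium iodide. Excitation at 488 nm, emission at 525 nm (FITC) and 585 nm (PI). Quadrants scored as live, early apoptotic, late apoptotic or necrotic cells.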
Background: Flow cytometry measures light scatter and fluorescence of single cells or particles in a stream.

Data set [9] relates to HeLa. As to the kind of experiment: Induction of necrosis in human HeLa cells assessed as necrotic cells at 100 nM after 48 hrs by FITC conjugated annexin-V/PI staining-based flow cytometry (reference value: 0.7%). The data set is classed as functional. The procedure, abridged:
as §3

For data set [10], the system named is HeLa. Briefly: Induction of mitochondrial depolarization in human HeLa cells assessed as JC1 aggregate level after 48 hrs by JC1-based fluorescent staining (reference value: 99.2%). In kind it is functional. The method, boiled down:
(§4)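 Mitochondrial membrane potential in HeLa cells after 24 or 48 h incubation, measured with the JC-1 dye by flow cytometry. Aggregates read as red (590 nm) and monomers as 530 nm; output is the percentage of depolarized cells. Mean ± SEM of three independent experiments.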

The test system of data set [11] is HeLa. Briefly: Induction of mitochondrial depolarization in human HeLa cells assessed as JC1 monomer level after 48 hrs by JC1-based fluorescent staining (reference value: 0.8%). In kind it is functional. The method, boiled down:
as §4

In data set [12] the test system is HeLa. Briefly: Induction of ROS production in human HeLa cells at 50 to 100 nM after 24 to 48 hrs by HE staining-based flow cytometry. The data set is classed as functional, cell-based. The method, boiled down: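 HeLa cells were exposed for 24 or 48 h, then stained with hydroethidine or H2-DCFDA for ROS and read by flow cytometry. DMSO ≤0.25%. Mean ± SEM of three independent experiments.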

The subject of data set [13] is HeLa. Briefly: Induction of apoptosis in human HeLa cells assessed as caspase3 activation at 50 to 100 nM after 24 to 48 hrs by Western blot analysis. The data set is classed as functional, cell-based. The procedure, abridged: as §2
In data set [14] the test system is HeLa. As to the kind of experiment: Induction of apoptosis in human HeLa cells assessed as PARP cleavage at 50 to 100 nM after 24 to 48 hrs by Western blot analysis. The data set is classed as functional, cell-based. The method, boiled down:
as §2

Data set [15] relates to HeLa. Briefly: Induction of apoptosis in human HeLa cells assessed as caspase9 activation at 50 to 100 nM after 24 to 48 hrs by Western blot analysis. In kind it is functional, cell-based. The method, boiled down:
as §2

Data set [16] relates to HeLa. As to the kind of experiment: Induction of apoptosis in human HeLa cells assessed as change in Bax protein expression at 50 to 100 nM after 24 to 48 hrs by Western blot analysis. In kind it is functional, cell-based. The procedure, abridged:
as §2

In data set [17] the test system is HT-29. As to the kind of experiment: Anticancer activity against human HT-29 cells xenografted in BALB/c nude mouse assessed as tumor growth inhibition at 100 mg/kg, ip administered on days 0,2 and 4 relative to vehicle treated control. In kind it is functional. The settings on record: HT-29, ip, route intraperitoneal, read-out: TGI. The procedure, abridged: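 HT-29 cells in log phase, suspended at 1 × 10^7 cells/mL in serum-free RPMI 1640, were inoculated (0.2 mL) into dorsal hypodermis of nude mice. At ~300 mm3, 18 mice were randomised to vehicle or two treatment groups (six per group). Dosing was 100 mg/kg ip in DMSO (0.01 mL/g) on days 0, 2 and 4. Caliper tumour volume V = LW²/2 and body weight were tracked versus vehicle.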

Another data set has as its system Mus musculus. As to the kind of experiment: Toxicity in BALB/c nude mouse assessed as change in body weight at 100 mg/kg, ip administered on days 0,2 and 4 measured after 1 week relative to control. The data set is classed as organism-based. More on the design: dose 100 mg/kg, route intraperitoneal. The settings on record: in vivo, 168 h. The method, boiled down:
(§5)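 HT-29 cells in log phase, resuspended in serum-free RPMI 1640 at 1 × 10^7 cells/mL, inoculated 0.2 mL subcutaneously in the back of nude mice. At ~300 mm3, 18 mice were randomized to vehicle or two treatment groups. Dosing: 100 mg/kg in DMSO, ip at 0.01 mL/g, on days 0, 2 and 4. Tumor volume by caliper as (LW2)/2 and body weight recorded; n = 6 per group, mean ± SEM.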

Data set [18] deals with HT-29. As to the kind of experiment: Anticancer activity against human HT-29 cells xenografted in BALB/c nude mouse assessed as reduction in tumor volume at 100 mg/kg, ip administered on days 0,2 and 4 measured on day 24 relative to vehicle treated control. The arrangement: scale not given: the % may be the effect or the level left. In kind it is functional. The settings on record: route intraperitoneal. The procedure, abridged: as §5

As to `CCOc1ccc(-c2nnnn2-c2cc(OC)c(OC)c(OC)c2)cc1`, the IC50 in the data set with Jurkat worked out at 0.16 nM; in the data set on MCF7, 2.3 nM; with HT-29 [1], 2.8 nM; in the data set on LoVo [2], 0.7 nM; with CCRF-CEM, 3.1 nM; in [4], 0.7 nM. Also, in [5], the half-maximal inhibitory concentration (IC50) came out at 8.2 nM. The inhibition in the data set listed under Bos taurus was 78%. Further, in the data set with LoVo [3], the “Ratio IC50” value turned out to be 0.64. The outcome in the data set with HeLa [6], in the data set with HeLa [7], with HeLa [12], in the data set on HeLa [13], in the data set on HeLa [14] and in the data set with HeLa [15] was Active. The Activity with HeLa [8] is 34.4%; with HeLa [9], 1.8%; in the data set with HeLa [10], 0.09%; in the data set on HeLa [11], 19.1%; in the data set with Mus musculus it was “Non-toxic”; with HT-29 [18] it was 66%. In the data set with HeLa [16], the result was inactive. Further, the inhibition in vivo at 100 mg/kg with HT-29 [17] came to 66%.
